The record followed here is ChEMBL document CHEMBL1144333, “Dipyridyl amides: potent metabotropic glutamate subtype 5 (mGlu5) receptor antagonists” (Bioorg Med Chem Lett, 2005).

A word on the IC50: it is the midpoint of a concentration-inhibition curve. The half-life is how long it takes for the measured level to halve. Low readings indicate rapid decline, high ones slow decline. What is called bioavailability is dose-corrected exposure relative to a reference, in per cent. A low value points to little systemic uptake.

In series [1] the target is T1, Metabotropic glutamate receptor 5 (Homo sapiens, UniProt P41594). In words: Inhibitory concentration against human recombinant metabotropic glutamate receptor 5 (mGlu5) in Ltk cells determined using fluorescence detection method. In kind it is cell-based. In outline:
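Automated functional Ca2+ flux assay in Ltk cells stably expressing human recombinant mGlu5. Changes in cytosolic Ca2+ were read by fluorescence with the Ca2+-sensitive dye fura-2. IC50 values are means of two to three experiments.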

Series [2] deals with T1, Metabotropic glutamate receptor 5. The experiment in a line: Inhibitory concentration against human recombinant metabotropic glutamate receptor 5 (mGlu5) in Ltk cells determined using fluorescence detection method; NA=Not Active. The format is cell-based. In outline:
(§1)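 Automated functional Ca2+ flux assay in Ltk cells stably expressing human recombinant mGlu5. Changes in cytosolic Ca2+ were read by fluorescence with the Ca2+-sensitive dye fura-2. IC50 values are means of two to three experiments. Compounds were called not active when IC50 > 10 μM.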

The nature of series [3]: Oral bioavailability in rat; LOQ = limit of quantitation. In kind it is ADME, organism-based. As to conditions: in vivo.
The nature of series [4]: Modest half life in rat was determined; LOQ = limit of quantitation. The format is ADME. The conditions noted are these: in vivo.
Series [5] can be described thus: High plasma clearance in rat was determined. The format is ADME, organism-based. The conditions noted are these: read-out: Clp.
Series [6] concerns the target T1, Metabotropic glutamate receptor 5. The experiment in a line: Inhibitory concentration against human recombinant metabotropic glutamate receptor 5 (mGlu5) in Ltk cells determined using fluorescence detection method; IA=Inactive. The format is cell-based. In outline:
as §1

Series [7] is described as follows: Modest half life in rat was determined. The format is ADME. As to conditions: in vivo.
Series [8] can be described thus: High plasma clearance was determined. The format is ADME, organism-based. The conditions noted are these: rat, read-out: Clp.
Series [9] in a line: Modest half life was determined. In kind it is ADME. As to conditions: rat.
Series [10] is described as follows: Low oral bioavailability was determined. The format is ADME, organism-based. The conditions noted are these: rat, in vivo.

T1 sequence (P41594 whole entry): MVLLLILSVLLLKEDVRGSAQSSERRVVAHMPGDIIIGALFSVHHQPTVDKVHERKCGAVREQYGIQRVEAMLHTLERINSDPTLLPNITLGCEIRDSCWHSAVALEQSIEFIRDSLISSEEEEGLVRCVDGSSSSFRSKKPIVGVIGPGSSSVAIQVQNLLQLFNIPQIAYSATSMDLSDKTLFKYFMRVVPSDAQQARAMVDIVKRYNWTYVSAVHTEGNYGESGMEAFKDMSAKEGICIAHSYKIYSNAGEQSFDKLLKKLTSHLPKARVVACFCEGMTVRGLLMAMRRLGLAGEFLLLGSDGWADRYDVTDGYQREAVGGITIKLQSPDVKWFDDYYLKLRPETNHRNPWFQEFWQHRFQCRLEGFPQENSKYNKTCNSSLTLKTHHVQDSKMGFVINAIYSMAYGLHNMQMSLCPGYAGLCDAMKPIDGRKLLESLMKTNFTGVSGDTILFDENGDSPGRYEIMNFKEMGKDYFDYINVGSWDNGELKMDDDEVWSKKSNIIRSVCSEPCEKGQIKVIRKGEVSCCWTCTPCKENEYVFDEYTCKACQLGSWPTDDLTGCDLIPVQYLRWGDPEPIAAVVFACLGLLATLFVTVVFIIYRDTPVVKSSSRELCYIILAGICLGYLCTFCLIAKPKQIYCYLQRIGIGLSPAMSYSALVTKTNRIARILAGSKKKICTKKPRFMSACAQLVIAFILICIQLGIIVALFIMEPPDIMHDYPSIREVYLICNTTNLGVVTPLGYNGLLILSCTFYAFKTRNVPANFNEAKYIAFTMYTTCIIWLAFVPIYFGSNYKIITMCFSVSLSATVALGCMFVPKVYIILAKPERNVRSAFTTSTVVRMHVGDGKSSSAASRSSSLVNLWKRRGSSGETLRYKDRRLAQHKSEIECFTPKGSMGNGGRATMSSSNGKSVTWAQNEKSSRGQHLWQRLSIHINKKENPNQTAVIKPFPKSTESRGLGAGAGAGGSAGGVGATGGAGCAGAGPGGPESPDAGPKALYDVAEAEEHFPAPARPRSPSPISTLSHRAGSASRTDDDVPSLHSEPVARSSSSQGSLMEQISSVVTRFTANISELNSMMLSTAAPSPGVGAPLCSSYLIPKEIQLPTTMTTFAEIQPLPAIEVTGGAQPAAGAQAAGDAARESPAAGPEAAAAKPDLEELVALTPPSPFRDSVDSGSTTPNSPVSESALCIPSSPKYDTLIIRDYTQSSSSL

`CN(C)c1nc(N)c(C(=O)Nc2ccccn2)nc1Cl`: in series [1], the half-maximal inhibitory concentration (IC50) worked out at 134 nM.

Regarding `CN(C)c1cnc(C(=O)Nc2ccccn2)c(N)n1`, the half-inhibitory concentration (IC50) in series [1] worked out at 5080 nM. `Cc1cncc(C(=O)Nc2ccccn2)n1`: the IC50 in series [1] was 165 nM.

Turning to `O=C(Nc1ccccn1)c1cncc(Cl)n1`, the concentration for half-maximal inhibition (IC50) in [1] is 254 nM.

For the molecule `Cc1ccc(O)c(C(=O)Nc2cccc(C)n2)c1`, the half-maximal inhibitory concentration (IC50) in series [1] amounted to 105 nM. Still for that read-out and setting: the figure for `CNc1ncc(Cl)nc1C(=O)Nc1ccccn1` is 145 nM. In the case of `Cc1cccc(NC(=O)c2nc(C)cnc2N)n1`, the IC50 in series [1] worked out at 8 nM.

On to `CN(C)c1ncc(Br)nc1C(=O)Nc1ccccn1`, for which, in series [2], the IC50 result is “Not Active”. For `Cc1cccc(NC(=O)c2nc(C)ccc2O)n1`, in series [1], the IC50 is 7 nM. In addition, the F entry in [3] is listed as “Limit of quantification”. Further, the T1/2 result in series [4] is listed as “Limit of quantification”. Besides, the clearance in series [5] is more than 100 mL/min/kg. Take `CC(C)Nc1nc(N)c(C(=O)Nc2ccccn2)nc1Cl`: in [1], the IC50 came out at 23 nM. Take `Cc1cccc(NC(=O)c2cccc(Br)n2)n1`: in [1], the IC50 amounted to 21 nM. Still for that read-out and setting: the figure for `Cc1cccc(NC(=O)c2nc(C)ccc2N)n1` is 22 nM.

With `O=C(Nc1ccccn1)c1cncc(Br)c1`, the IC50 entry in series [6] is on record as “Not Active”. With `Nc1nc(N)c(C(=O)Nc2ccccn2)nc1Cl`, the half-maximal inhibitory concentration (IC50) in series [1] is 3800 nM. Take `Cc1cccc(NC(=O)c2nc(C)ccc2Nc2cccnc2)n1`: the half-maximal inhibitory concentration (IC50) in [1] stood at 11 nM. The molecule further had a half-life in series [7] of 1.25 h. Further, the clearance in series [5] was 176 mL/min/kg. `Cc1cccc(N(C)C(=O)c2nc(C)cnc2N)n1`: in series [6], the half-inhibitory concentration (IC50) result is on record as “Not Active”.

On to `Nc1ncc(Br)nc1C(=O)Nc1ccccn1`, for which, in series [1], the IC50 worked out at 12 nM. For the molecule `Cc1cnc(N)c(C(=O)Nc2ccccn2)n1`, the clearance in series [8] worked out at 56 mL/min/kg. For the same molecule, the concentration for half-maximal inhibition (IC50) in series [1] came to 28 nM. This molecule also gave a half-life in [9] of 4.4 h. In [10], this molecule came in with a bioavailability of 20%. Consider `Nc1nc(N2CCCCC2)c(Cl)nc1C(=O)Nc1ccccn1`, for which the 50% inhibitory concentration (IC50) in series [1] was found to be 103 nM. With `O=C(Nc1ccccn1)c1cccc(Br)c1`, the 50% inhibitory concentration (IC50) result in series [6] is reported as “Not Active”. As for `Nc1nccnc1C(=O)Nc1ccccn1`, in [1], the half-inhibitory concentration (IC50) was found to be 3540 nM. As for `O=C(Nc1ccccn1)c1cnccn1`, the half-inhibitory concentration (IC50) entry in series [2] is reported as “Not Active”. As for `Nc1ncc(Cl)nc1C(=O)Nc1ccccn1`, the concentration for half-maximal inhibition (IC50) in series [1] was 11 nM. For the molecule `Cc1cccc(NC(=O)c2nc(Cl)cnc2N)n1`, the IC50 in series [1] is 5 nM. The same measure, in the same setting: the figure for `CN(C)c1ncc(C(=O)Nc2ccccn2)nc1Cl` is 158 nM; for `Cc1cccc(NC(=O)c2cccc(C)n2)n1` it is 32 nM.
